TRPC4 block: blocks the mouse TRPC4 cation channel; Q9QUQ5; HEK293 TRPC4beta/mu-opioid, DAMGO-evoked Fluo4 calcium flux; hits give low values; B-score at 10 µM; actives 0.39% (n = 300,000);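 active = B-score over 3 SD under the library average, no early fluorescence shift, positive overall ratio signal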
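Signal: kinetic Fluo4 fluorescence imaging of calcium influx. Material: stable TRPC4beta/mu-opioid receptor HEK293 cells. Probe or stimulus: DAMGO in two steps, submaximal then maximal.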
TRPC6 activator: activates the mouse TRPC6 cation channel | Q61143 | HEK293-TRPC6 membrane potential dye fluorescence; hits give high values | B-score at 10 µM | actives 0.13% (n = 310,000) | AID 2550;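 active = B-score of the integrated fluorescence ratio above library mean plus 3 SD, and starting fluorescence ratio within library mean plus 5 SD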;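 note: higher score means more depolarization so channel activation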
TRPC6 inh: mouse TRPC6 channel inhibition. AID 2553. Q61143. HEK293-TRPC6, membrane potential dye, ACh-evoked depolarization; hits give low values. actives 1.1% (n = 310,000). B-score at 10 µM;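 active = B-score under library mean minus 3 SD, initial fluorescence not abnormally high, positive integrated signal ratio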;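 note: B-score derived from integrated fluorescence ratio over the kinetic read; more negative B-score means stronger inhibition of depolarization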
TRPC4 potent: allosterically enhances the mouse TRPC4 cation channel. HEK293 TRPC4beta/mu-opioid, DAMGO EC20, Fluo-4 Ca2+ flux; hits give high values. B-score at 10 µM. actives 0.42% (n = 310,000);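 active = B-score of calcium response area above 5 SD of library B-scores, with initial fluorescence ratio within 5 SD of library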;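 note: B-score of integrated fluorescence ratio over time as area under calcium response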
TRPC4 act: TRPC4 (mouse) channel activation; Q9QUQ5; HEK293 TRPC4beta/mu-opioid, Fluo4 calcium fluorescence; hits give high values; B-score at 10 µM; actives 0.49% (n = 310,000); AID 2237;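 active = B-score above 5 SD of library B-scores, and initial fluorescence ratio not above library mean plus 5 SD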;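 note: positive B-score marks a calcium rise read as TRPC4 activation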
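Assay system – TRPC4beta and mu-opioid receptor HEK293 stable cells · Measured by – Fluo4 fluorescence, kinetic · Schedule – dye loading 45 min room temperature, 110 s kinetic read · Read-out – B-scored integrated calcium fluorescence ratio · Controls – buffer and maximal DAMGO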
DSG3 Ab inh: inhibitors of pemphigus antibody binding to human desmoglein-3. DSG3-coupled beads, scFv-anti-DSG3-GFP binding, flow cytometry; hits give low values. binding (percent of control), % at 10 µM. actives 0.48% (n = 310,000). P32926;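 active = binding more than 3 SD below its plate's average and above zero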;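 note: hits lower antibody fragment binding to DSG3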
TRPC4 spec 2: mouse TRPC4 off-target activity of TRPC6 inhibitors, second screen; inhibition, % at 10 µM; actives 42% (n = 920); shares compounds with TRPC6 inh; HEK293 TRPC4/MOR, membrane potential dye fluorescence; channel activated by saturating DAMGO dose;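 active = compounds whose fluorescence signal differed from control wells by over 3 SD, either direction, in both duplicate plates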
TRPC4 spec: tests whether TRPC6 inhibitors also affect mouse TRPC4 | shares compounds with TRPC6 inh | HEK293 TRPC4/mu-opioid, membrane potential fluorescence | activity change, negative = inhibition, % at 10 µM | actives 61% (n = 920) | AID 2777;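 active = rise or fall in signal beyond 3 SD of buffer-only wells in both replicate plates, either sign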;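 note: integrated kinetic ratio of fluorescence range over baseline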
HEK293 MPD ctr 2-1: second counter-screen for TRPC6 inhibitors: parental HEK293 cells. shares compounds with TRPC6 inh. parental HEK293 membrane potential dye fluorescence; maximal acetylcholine challenge after compound addition. signal change vs control, % at 10 µM. actives 31% (n = 920);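 active = membrane potential signal moving either way by over 3 SD of the maximum-effect control, in both duplicate plates, meaning non-specific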
HEK293 MPD ctr-1: counter-screen for TRPC6 inhibitors: effect in parental HEK293 cells; shares compounds with TRPC6 inh; membrane potential signal change, % at 10 µM; actives 60% (n = 920); parental HEK293 membrane potential dye fluorescence;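 active = membrane potential signal shifting up or down by more than 3 SD of buffer-only wells, on both duplicate plates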
HEK293 MPD ctr-2: counter-screen for TRPC6 modulators: effect in parental HEK293 cells; shares compounds with TRPC6 inh; membrane potential dye fluorescence; membrane potential signal change, % at 10 µM; actives 51% (n = 2,400);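 active = membrane potential signal moves up or down beyond 5 SD from buffer-only wells, on both duplicate plates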
HEK293 MPD ctr 2-2: second counter-screen for TRPC6 modulators: effect in parental HEK293 cells; shares compounds with TRPC6 inh; membrane potential dye fluorescence; after compound, maximal acetylcholine stimulation; inhibition, % at 10 µM; actives 14% (n = 2,400); AID 488926;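 active = membrane potential signal drops by more than 5 SD from the mean control signal, in both duplicate plates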;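 note: plate controls were acetylcholine ECmax control wells for no effect and buffer only wells for full effect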
TRPC4/MOR mod: tests whether TRPC6 modulators also affect mouse TRPC4; actives 69% (n = 2,400); HEK293 TRPC4/mu-opioid, membrane potential fluorescence; shares compounds with TRPC6 inh; percent change from control (negative = decrease, positive = increase), % at 10 µM;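 active = membrane potential signal moved up or down beyond 5 SD of buffer control wells, in both duplicate plates, actives on both sides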;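 note: plate controls were assay buffer wells for no effect and DAMGO maximal-effect wells for full effect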
TRPC4 ctr inh 2: second selectivity test of TRPC6 modulators against mouse TRPC4; HEK293 TRPC4/mu-opioid, membrane potential dye fluorescence; stimulated with maximal-effect DAMGO; shares compounds with TRPC6 inh; actives 55% (n = 2,400); inhibition, % at 10 µM;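 active = drop in membrane potential signal beyond 5 SD of the control wells in both duplicate plates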;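 note: TRPC4 counter screen for TRPC6 hits run under conditions tuned for TRPC6 not TRPC4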
TRPC6 inh conf: mouse TRPC6 inhibitor confirmation; shares compounds with TRPC6 inh; HEK293-TRPC6, membrane potential dye, ACh-evoked depolarization; inhibition, % at 10 µM; actives 43% (n = 3,300); AID 488960;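 active = fluorescence ratio falls more than 5 SD below the full-stimulation control mean, in both duplicate runs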;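 note: integrated fluorescence ratio of peak minus minimum over baseline after agonist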
TRPC6 act conf: mouse TRPC6 activator confirmation; shares compounds with TRPC6 inh; HEK293-TRPC6 membrane potential dye fluorescence, FDSS; activation, % at 10 µM; actives 11% (n = 2,800);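 active = ratio signal rise beyond 5 SD above unstimulated control wells' mean, seen in both duplicate runs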;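 note: plate controls were buffer EC0 wells for no effect and acetylcholine ECmax response for full effect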
The depositor's hits bear a star; i = inactive; / = no result given; + = active, no number. A selection: hits, their analogues and other compounds. The true share with any hit is near 2.5%.

SMILES	TRPC4 block	TRPC6 activator	TRPC6 inh	TRPC4 potent	TRPC4 act	DSG3 Ab inh	HEK293 MPD ctr-2	HEK293 MPD ctr 2-2	TRPC4/MOR mod	TRPC4 ctr inh 2	TRPC6 inh conf	TRPC6 act conf	others
CCCCOc1c(Cl)cc(CNC(C)(C)CO)cc1OCC	i	i	i	i	i	101	/	/	/	/	/	/
COc1ccc(-c2cc(C(=O)Nc3cc(C)on3)c3ccccc3n2)c(OC)c1	i	i	i	i	i	/	/	/	/	/	/	/
O=C(CNC(=S)N(Cc1ccccc1)Cc1cccnc1)NCCN1CCOCC1	i	i	i	i	i	116	/	/	/	/	/	/
Cc1nc(S(=O)(=O)N2CCN(C3c4ccccc4-c4ccccc43)CC2)cn1C	i	i	i	i	i	113	/	/	/	/	/	/
Cc1onc(-c2ccccc2)c1C(=O)NNC(=S)NC(=O)c1ccc(Cl)cc1Cl	i	i	-5.8*	i	375*	88	96%*	i	36%*	36%*	i	/
S=C1N(c2ccccc2)C(c2ccc(Br)cc2)N2CCCN12 (configuration not stated)	i	i	-10*	i	i	/	/	/	/	/	68%*	i	TRPC4 spec 2=i;TRPC4 spec=i;HEK293 MPD ctr 2-1=18%*;HEK293 MPD ctr-1=i
CN1C(=S)N(c2cccnc2)C(=O)/C1=C\c1ccc(N(C)C)cc1	i	13*	i	i	i	123	356%*	i	108%*	i	i	106%*
Cc1cc(C)n2[nH]c(=O)c(N=Nc3ccc(S(N)(=O)=O)cc3)c2n1	i	i	-15*	i	i	97	-397%*	102%*	-60%*	68%*	79%*	i
COC(=O)CSc1nnc(CNS(=O)(=O)c2ccc(Br)cc2)n1C	-6*	i	i	i	i	88	/	/	/	/	/	/
Cc1ccc(S(=O)(=O)n2ccc3c2CCCC3=O)cc1	i	i	-5.1*	i	i	104	334%*	166%*	76%*	48%*	88%*	/

Bioassay records deposited in PubChem BioAssay by several laboratories.
